This passage reports IC50, inhibition and Activity results from ChEMBL document CHEMBL2176867, “Design, synthesis, and biological evaluation of novel deguelin-based heat shock protein 90 (HSP90) inhibitors targeting proliferation and angiogenesis” (J Med Chem, 2012).

Data set [1] can be described thus: Cytotoxicity against human H1299 cells after 3 days by MTS assay. It is filed as functional, cell-based. Particulars: NCI-H1299, 72 h. A digest of the protocol:
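H1299 NSCLC cells seeded at 5 × 10³ cells/well, treated next day with graded concentrations (0.1% DMSO as dilution control); proliferation read by MTS after 3 days; at least three replicate wells; IC50 taken as mean of triplicate experiments.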

Data set [2] concerns the target Heat shock protein HSP 90-beta (Homo sapiens) (UniProt P08238). Kind of data set: Inhibition of HSP90 in human H1299 cells assessed as reduction of HIF1alpha level treated for 72 hrs followed by incubated for 12 hrs under hypoxia condition by Western blot analysis. It is filed as cell-based. A digest of the protocol:
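H1299 cells left untreated or exposed to test agents at each concentration for 72 h, then held under hypoxia (1% O₂) for 12 h; lysates immunoblotted with monoclonal anti-HIF-1α antibody.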
Background: Immunoblotting shows a protein as a band on a membrane.

Data set [3] is filed under the species Danio rerio. Kind of data set: Antiangiogenic activity in transgenic zebrafish at 0.05 to 1.25 uM up to 72 hrs. It is filed as functional, organism-based. An outline of the steps:
(§1)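 Tg(fli:EGFP)^y1 embryos, treated with 1-phenyl-2-thiourea at 12 hpf to block pigmentation, placed in Danieau's solution ± test agents (50, 250, 1250 nM) at 24 hpf; solution washed out at 48 hpf; subintestinal vessels imaged in 72 hpf larvae against DMSO control.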

The species entered for data set [4] is Danio rerio. Description: Toxicity in transgenic zebrafish embryos assessed as effect on viability at 50 nM to 1.25 uM after 74 hrs. It is filed as organism-based. The conditions noted are these: in vivo, 0.05 µM. An outline of the steps: (§2)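 Zebrafish embryos exposed from 24 hpf to 50 nM–1.25 μM in Danieau's solution (pigmentation blocked with 1-phenyl-2-thiourea at 12 hpf); solution washed out at 48 hpf, then scored for viability and gross morphological abnormalities.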

For data set [5], the species on record is Danio rerio. Description: Toxicity in transgenic zebrafish embryos assessed as developmental deffect at 10 uM after 24 hrs. It is filed as organism-based. The conditions noted are these: in vivo.
The species named for data set [6] is Danio rerio. Kind of data set: Toxicity in transgenic zebrafish embryos assessed as effect on growth at 50 nM to 1.25 uM after 74 hrs. It is filed as organism-based. Particulars: in vivo, 0.05 µM. An outline of the steps: as §2
Data set [7] is filed under the species Danio rerio. Description: Toxicity in transgenic zebrafish embryos assessed as developmental deffect at 50 nM to 1.25 uM after 24 hrs. The conditions noted are these: in vivo, 0.05 µM. It is filed as organism-based. A digest of the protocol: as §2
The species entered for data set [8] is Danio rerio. Kind of data set: Antiangiogenic activity in transgenic zebrafish embryos.
Data set [9] is filed under the species Danio rerio. Description: Toxicity in transgenic zebrafish embryos assessed as developmental deffect at 50 nM to 10 uM after 24 hrs. It is filed as organism-based. The conditions noted are these: in vivo, 0.05 µM. An outline of the steps: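 Tg(fli:EGFP)y1 zebrafish embryos were exposed dose-dependently from 50% epiboly (5.3 hpf) across 50 nM to 10 μM, then scored for developmental defects. Pigmentation was blocked with 1-phenyl-2-thiourea at 12 hpf, and compounds were given in Danieau's solution, with DMSO as the negative control.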

Data set [10] is filed under the species Danio rerio. Description: Toxicity in transgenic zebrafish embryos assessed as effect on viability after 24 hrs. It is filed as organism-based. Particulars: in vivo. A digest of the protocol:
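Tg(fli:EGFP)y1 zebrafish embryos, with pigment suppressed by 1-phenyl-2-thiourea from 12 hpf, were placed at 24 hpf in Danieau's solution with or without compound (50 nM to 1.25 μM). The solution was washed out at 48 hpf, and embryos were examined for viability and gross morphological abnormalities, with DMSO as the control.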

The species entered for data set [11] is Danio rerio. Kind of data set: Antiangiogenic activity in transgenic zebrafish at 50 nM up to 72 hrs. It is filed as functional, organism-based. A digest of the protocol: as §1
For data set [12], the target named is Heat shock protein HSP 90-beta (Homo sapiens) (UniProt P08238). Description: Inhibition of HSP90 binding to HIF1alpha in human H1299 cells at 12.5 uM after 30 mins by immunoprecipitation and immunoblotting analysis in presence of ATP. It is filed as cell-based. The conditions noted are these: 1.25 uM, in the assay text read “1.25 uM” for “12.5 uM”. An outline of the steps:
(§3)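 Cell-free format: lysates of H1299 cells pretreated with 100 μM CoCl₂ for 5 h, incubated with compound at 1.25 μM, with or without 20 mM ATP, 30 min at 37 °C. HIF-1α immunoprecipitated (antibody overnight, 4 °C; protein G-agarose 2 h, 4 °C), resolved on 6% SDS-PAGE, blotted for HSP90.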

For data set [13] the target is unchanged. Description: Inhibition of HSP90 binding to HIF1alpha in human H1299 cells at 12.5 uM after 30 mins by immunoprecipitation and immunoblotting analysis. It is filed as cell-based. Particulars: 1.25 uM, in the assay text read “1.25 uM” for “12.5 uM”. An outline of the steps:
as §3

The species entered for data set [14] is Danio rerio. Description: Antiangiogenic activity in transgenic zebrafish assessed as depletion of subintestinal veins after 72 hrs. It is filed as functional, organism-based. A digest of the protocol:
as §1

The species entered for data set [15] is Danio rerio. Description: Antiangiogenic activity in transgenic zebrafish assessed as depletion of subintestinal veins at 50 nM to 1250 nM after 72 hrs. It is filed as functional, organism-based. An outline of the steps:
as §1

The source made the active and inactive calls. The calls are words filed in the database; no cut-off is given here.

Heat shock protein HSP 90-beta (Homo sapiens), sequence (P08238 whole entry): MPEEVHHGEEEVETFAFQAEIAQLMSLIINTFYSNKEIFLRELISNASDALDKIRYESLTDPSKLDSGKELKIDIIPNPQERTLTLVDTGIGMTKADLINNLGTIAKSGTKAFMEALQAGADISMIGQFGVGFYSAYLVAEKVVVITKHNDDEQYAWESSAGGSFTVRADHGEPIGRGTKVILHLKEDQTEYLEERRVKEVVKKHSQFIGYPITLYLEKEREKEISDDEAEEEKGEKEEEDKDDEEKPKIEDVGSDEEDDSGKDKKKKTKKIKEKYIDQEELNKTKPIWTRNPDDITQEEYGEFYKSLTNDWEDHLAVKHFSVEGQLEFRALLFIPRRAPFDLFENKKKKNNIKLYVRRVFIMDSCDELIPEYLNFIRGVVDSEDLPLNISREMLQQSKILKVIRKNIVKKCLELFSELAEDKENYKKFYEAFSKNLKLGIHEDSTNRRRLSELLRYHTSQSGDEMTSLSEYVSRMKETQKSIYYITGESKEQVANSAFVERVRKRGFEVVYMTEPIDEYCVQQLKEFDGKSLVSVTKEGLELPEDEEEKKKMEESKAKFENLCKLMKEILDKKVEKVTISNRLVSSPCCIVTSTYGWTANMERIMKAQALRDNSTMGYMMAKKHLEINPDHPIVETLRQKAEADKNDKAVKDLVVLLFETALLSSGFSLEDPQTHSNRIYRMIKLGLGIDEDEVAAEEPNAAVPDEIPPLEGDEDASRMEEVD

For `COc1cc2c(cc1O)[C@@H]1C(=O)c3ccc4c(c3O[C@@H]1CO2)C=CC(C)(C)O4`, in data set [1], the IC50 worked out at 0.97 µM. In the case of `COc1cc2c(cc1OC)[C@@H]1[C@H](O)c3ccc4c(c3O[C@@H]1CO2)C=CC(C)(C)O4`, the inhibition entry in data set [2] was “Active”. 0.01 µM corresponded to half-maximal inhibition in data set [1] (IC50). The outcome in the data set listed under Danio rerio [3] was inactive. For the compound `COc1cc2c(cc1OC)[C@@H]1C(=O)c3ccc(O)c(CC=C(C)C)c3O[C@@H]1CO2` [ROTENONIC ACID], half-maximal inhibition in [1] (IC50) required 9.8 µM. Turning to `CC1(C)C=Cc2c(ccc3c2O[C@@H]2COc4cc(O)c(O)cc4[C@@H]2C3=O)O1`, the IC50 in data set [1] is 10.1 µM. This IC50 and that of the compound before are within 1.5-fold of each other. In data set [1], `CCCO[C@@H]1c2ccc3c(c2O[C@@H]2COc4cc(OC)c(OC)cc4[C@H]12)C=CC(C)(C)O3` came in with an IC50 of 10.5 µM. Turning to `COc1cc2c(cc1OC)[C@@H]1C(=O)c3ccc(OC)c(CC=C(C)C)c3O[C@@H]1CO2` [ROTENONIC ACID, METHYL ETHER], in data set [1], the midpoint of inhibition, the IC50, lay at 5.2 µM. Compared with the last compound, the IC50 is about 2-fold lower.

Compound `COc1ccc(CC(=O)c2ccc3c(c2)C=CC(C)(C)O3)cc1OC` showed an IC50 in data set [1] of 1 µM. In turn, `COc1cc2c(cc1OC)[C@@H]1Cc3ccc4c(c3O[C@@H]1CO2)C=CC(C)(C)O4` displayed an IC50 in data set [1] of 4.2 µM. This IC50 is about 4.2-fold higher than that of the compound before.

In data set [1], `COc1cc2c(cc1OC)C(C(=O)c1ccc3c(c1)C=CC(C)(C)O3)CCO2` (racemic) came in with an IC50 of 3.8 µM. The IC50 values of the last two compounds are within 1.5-fold of each other.

Turning to `CCO[C@@H]1c2ccc3c(c2O[C@@H]2COc4cc(OC)c(OC)cc4[C@H]12)C=CC(C)(C)O3`, in data set [1], half-maximal inhibition (IC50) was put at 9.8 µM. This IC50 lies about 2.6-fold higher than the previous one. Consider `COc1cc2c(cc1OC)[C@@H]1[C@H](OC(N)=O)c3ccc4c(c3O[C@@H]1CO2)C=CC(C)(C)O4`, for which, in data set [2], the inhibition result is “Active”. In addition, the IC50 in [1] came to 0.11 µM. For the same compound, the outcome in the data set listed under Danio rerio [3] was inactive. In data set [1], `COc1ccc(C2(C(=O)c3ccc4c(c3OC)C=CC(C)(C)O4)CC2)cc1OC` returned an IC50 of 102 µM. `COc1cc2c(cc1OC)[C@@H]1C(=O)c3ccc4c(c3O[C@@H]1CO2)C(O)C(O)C(C)(C)O4` (some centres undefined): the IC50 in [1] is > 500 µM. In data set [1], `COc1cc2c(cc1OC)[C@@H]1/C(=N/O)c3ccc4c(c3O[C@@H]1CO2)C=CC(C)(C)O4` displayed an IC50 of 0.3 µM. For the compound `COc1cc2c(cc1OC)[C@@H]1C(=O)c3ccc(OC(C)=O)c(CC=C(C)C)c3O[C@@H]1CO2`, the IC50 in data set [1] was > 500 µM. For the compound `COc1cc2c(cc1O)OC[C@H]1Oc3c(ccc4c3C=CC(C)(C)O4)C(=O)[C@@H]21`, half-maximal inhibition in data set [1] (IC50) was put at 0.87 µM. For the compound `COc1ccc([C@@H](C)C(=O)c2ccc3c(c2OC)C=CC(C)(C)O3)cc1OC`, the inhibition entry in [2] was “Active”. Also, the Activity entry is “Non-toxic” in the data set filed under Danio rerio [4]; “Toxic” in the data set filed under Danio rerio [5]; “Non-toxic” in the data set listed under Danio rerio [6]; “Non-toxic” in the data set filed under Danio rerio [7]; “Dose-dependent effect” in the data set filed under Danio rerio [8]. This compound also yielded an IC50 in data set [1] of 1.3 µM. In the case of `COc1ccc(C2COc3c(ccc4c3C=CC(C)(C)O4)C2=O)cc1OC` (racemic), the IC50 in [1] is 4.5 µM. This counts as single-digit micromolar. The same measure, in the same setting: the same measure for `C=CCOc1ccc2c(c1CC=C(C)C)O[C@@H]1COc3cc(OC)c(OC)cc3[C@@H]1C2=O`: > 500 µM. In data set [1], `COc1cc2c(cc1OC)[C@@H]1C(=O)c3ccc4c(c3O[C@@H]1CO2)C=CC(C)(C)O4` [DEGUELIN] displayed an IC50 of 0.11 µM. Further, the Activity result is reported as “Toxic” in the data set listed under Danio rerio [9] and “Dose-dependent effect” in the data set filed under Danio rerio [10]. The outcome in the data set filed under Danio rerio [11] was inactive. For `COc1ccc(C(C)(C)C(=O)c2ccc3c(c2OC)C=CC(C)(C)O3)cc1OC`, half-maximal inhibition in data set [1] (IC50) required 3.2 µM. This counts as single-digit micromolar. The same measure, in the same setting: for `COc1cc2c(cc1OC)[C@@H]1[C@H](OC(C)=O)c3ccc4c(c3O[C@@H]1CO2)C=CC(C)(C)O4` the value was 0.68 µM. The same measure, in the same setting: the same measure for `COc1cc2c(cc1OC)[C@@H]1C(=O)c3ccc4c(c3O[C@@H]1CO2)CCC(C)(C)O4`: 0.14 µM.

With `COc1cc2c(cc1OC)-c1c(oc3c4c(ccc3c1=O)OC(C)(C)C=C4)CO2` [DEHYDRODEGUELIN], the IC50 in [1] was > 500 µM. On the same count and under the same terms, the same measure for `COc1cc2c(cc1OC)[C@@H]1C(=O)c3ccc(OCc4ccccc4)c(CC=C(C)C)c3O[C@@H]1CO2`: > 500 µM; for `COc1cc2c(cc1OC)[C@@H]1/C(=N/OCc3ccccc3)c3ccc4c(c3O[C@@H]1CO2)C=CC(C)(C)O4`: > 500 µM; for `COc1cc2c(cc1OC)[C@@H]1[C@H](OC)c3ccc4c(c3O[C@@H]1CO2)C=CC(C)(C)O4`: 4.1 µM.

For `COc1ccc(CC(=O)c2ccc3c(c2OC)C=CC(C)(C)O3)cc1OC`, the inhibition entry in data set [2] and in [13] was “Active” in each case. The inhibition entry in [12] was “inactive”. Also, the Activity entry is “Non-toxic” in the data set listed under Danio rerio [4]; “Dose-dependent effect” in the data set filed under Danio rerio [14]; “Toxic” in the data set filed under Danio rerio [5]; “Non-toxic” in the data set listed under Danio rerio [6]; “Non-toxic” in the data set filed under Danio rerio [7]; “Dose-dependent effect” in the data set listed under Danio rerio [8]. The same compound came in with an IC50 in data set [1] of 0.14 µM.

Consider `CO/N=C1\c2ccc3c(c2O[C@@H]2COc4cc(OC)c(OC)cc4[C@H]12)C=CC(C)(C)O3`, for which, in [1], the IC50 is 4.3 µM. On the same count and under the same terms, for `COc1cc2c(cc1OC)C1=Cc3ccc4c(c3O[C@@H]1CO2)C=CC(C)(C)O4` the value was > 500 µM. `COc1ccc([C@H](C)C(=O)c2ccc3c(c2OC)C=CC(C)(C)O3)cc1OC`: the inhibition entry in [2] and in data set [13] was “Active” each time. For the same compound, the inhibition entry in data set [12] was “inactive”. The Activity result was “Non-toxic” in the data set filed under Danio rerio [4]; “Toxic” in the data set listed under Danio rerio [5]; “Non-toxic” in the data set filed under Danio rerio [6]; “Non-toxic” in the data set listed under Danio rerio [7]; “Dose-dependent effect” in the data set listed under Danio rerio [8]. Also, in the data set filed under Danio rerio [15], the outcome was Active. The IC50 in [1] was determined as 0.49 µM. On to `COc1cc2c(cc1OC)[C@@H]1[C@H](OCc3ccccc3)c3ccc4c(c3O[C@@H]1CO2)C=CC(C)(C)O4`, for which the IC50 in data set [1] is > 500 µM. The same measure, in the same setting: the same measure for `COc1ccc(C(C)C(=O)c2ccc3c(c2OC)C=CC(C)(C)O3)cc1OC` (racemic): 0.73 µM.

As a reminder, the IC50 is the concentration at which inhibition is half-maximal.
